Source: ChEMBL document CHEMBL1134786, “Novel potent inhibitors of lipid peroxidation with protective effects against reperfusion arrhythmias” (J Med Chem, 2001)

Assays:
Rattus norvegicus [1] = species on record: Rattus norvegicus; test: Evaluated for the interaction with 0.2 mM of the stable free radical DPPH.; assay type: functional
How it was run: (§1)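 Compounds were reacted with the stable free radical DPPH at 0.2 mM. The IC50 (mM) is the concentration that reacts with half of the radical.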

Rattus norvegicus [2] = species on record: Rattus norvegicus; test: Inhibition of in vitro peroxidation (LP) of rat Hepatic microsomal membrane lipid; assay type: functional
How it was run: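 Rat liver microsomal membranes were subjected to lipid peroxidation induced by ferrous ions and ascorbate. Values are mean ± SEM, n = 3.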

Rattus norvegicus [3] = species on record: Rattus norvegicus; test: Effect on in vitro accumulation of MDA content in heart, at conc of 5 uM; assay type: functional
Rattus norvegicus [4] = species on record: Rattus norvegicus; test: Effect on in vitro myocardial electrical activity (arrhythmia score) at 5 uM; assay type: functional, Myocardium
Rattus norvegicus [5] = species on record: Rattus norvegicus; test: The compound was evaluated for the interaction with 0.2 mM of the stable free radical DPPH; assay type: functional; how it was run: as §1
Rattus norvegicus [6] = species on record: Rattus norvegicus; test: Effect of compound on in vitro accumulation of MDA content in heart at concentration of 5 uM; assay type: functional

SMILES | IC50 (Rattus norvegicus [1]) | IC50 (Rattus norvegicus [2]) | MDA content (Rattus norvegicus [3]) | Arrhythmia score (Rattus norvegicus [4]) | IC50 (Rattus norvegicus [5]) | MDA content (Rattus norvegicus [6])
Cc1c(C)c2c(c(C)c1O)CCC(C)(C(=O)Nc1ccc3c(c1)Cc1cc(NC(=O)CCCCC4CCSS4)ccc1-3)O2 (stereo not given) | 20 µM | 2.58 µM | – | – | – | –
O=C(O)CCCCC1CCSS1 (stereo not drawn) [LIPOIC ACID, ALPHA] | > 400 µM | > 1000 µM | 1.03 µM (g of tissue)-1 | 6.3 | – | –
Cc1c(C)c2c(c(C)c1O)CCC(C)(C(=O)O)O2 (stereo not given) [TROLOX] | – | 24.8 µM | – | 3.15 | 45 µM | 1.07 uM (g of tissue)-1
